Data: ChEMBL document CHEMBL4330076, “Quinazolin-2,4-dione-Based Hydroxamic Acids as Selective Histone Deacetylase-6 Inhibitors for Treatment of Non-Small Cell Lung Cancer” (J Med Chem, 2019)

Legend:
Histone deacetylase 1 = Histone deacetylase 1 (Homo sapiens, UniProt Q13547); test: Inhibition of human full-length recombinant HDAC1 expressed in baculovirus infected Sf9 insect cells using fluorogenic peptide RHKKAc as substrate after 2 hrs
How it was run: (§1)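 Run by an outside contract lab. IC50 was obtained from 10-point dose-response curves using threefold serial dilutions of compound from the top concentration.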

[1] = target: T1, Protein deacetylase HDAC6 (Homo sapiens, UniProt Q9UBN7); test: Inhibition of human full-length recombinant HDAC6 expressed in baculovirus infected Sf9 insect cells using fluorogenic peptide RHKKAc as substrate after 2 hrs
T1 sequence (Q9UBN7 whole entry): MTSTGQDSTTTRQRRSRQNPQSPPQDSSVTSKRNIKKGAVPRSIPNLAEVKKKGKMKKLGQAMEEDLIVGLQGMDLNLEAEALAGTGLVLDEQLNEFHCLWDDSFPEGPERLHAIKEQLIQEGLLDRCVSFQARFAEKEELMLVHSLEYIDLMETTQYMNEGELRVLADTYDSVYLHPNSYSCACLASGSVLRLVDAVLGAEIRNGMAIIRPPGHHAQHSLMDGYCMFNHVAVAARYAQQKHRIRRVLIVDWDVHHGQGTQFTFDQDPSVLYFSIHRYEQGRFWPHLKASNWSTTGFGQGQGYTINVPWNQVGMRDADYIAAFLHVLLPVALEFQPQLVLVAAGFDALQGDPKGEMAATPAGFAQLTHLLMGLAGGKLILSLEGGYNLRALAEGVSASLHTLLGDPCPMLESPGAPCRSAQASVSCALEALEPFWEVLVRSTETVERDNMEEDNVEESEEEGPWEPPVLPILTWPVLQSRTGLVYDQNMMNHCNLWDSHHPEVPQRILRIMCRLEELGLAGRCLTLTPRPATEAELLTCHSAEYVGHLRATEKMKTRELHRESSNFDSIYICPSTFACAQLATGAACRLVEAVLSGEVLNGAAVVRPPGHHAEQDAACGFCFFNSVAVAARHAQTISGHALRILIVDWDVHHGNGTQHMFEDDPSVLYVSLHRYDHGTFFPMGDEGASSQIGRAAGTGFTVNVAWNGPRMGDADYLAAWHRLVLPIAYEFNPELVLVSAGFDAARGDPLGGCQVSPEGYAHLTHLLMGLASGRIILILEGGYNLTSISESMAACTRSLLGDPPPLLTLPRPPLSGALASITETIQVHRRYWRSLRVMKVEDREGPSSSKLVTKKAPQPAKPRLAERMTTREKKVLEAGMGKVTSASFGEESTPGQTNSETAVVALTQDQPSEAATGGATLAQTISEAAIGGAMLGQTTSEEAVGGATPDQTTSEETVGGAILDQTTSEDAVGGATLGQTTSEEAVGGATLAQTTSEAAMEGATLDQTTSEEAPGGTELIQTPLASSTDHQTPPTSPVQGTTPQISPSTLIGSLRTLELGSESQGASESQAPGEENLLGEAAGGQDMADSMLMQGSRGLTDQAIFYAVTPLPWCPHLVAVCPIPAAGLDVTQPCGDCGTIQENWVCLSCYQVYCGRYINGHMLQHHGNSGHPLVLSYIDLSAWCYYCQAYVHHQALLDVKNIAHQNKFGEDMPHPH

Histone deacetylase 8 = target: T2, Histone deacetylase 8 (Homo sapiens, UniProt Q9BY41); test: Inhibition of human full-length recombinant HDAC8 expressed in baculovirus infected Sf9 insect cells using fluorogenic peptide RHKAcKAc as substrate after 2 hrs
T2 sequence (Q9BY41 whole entry): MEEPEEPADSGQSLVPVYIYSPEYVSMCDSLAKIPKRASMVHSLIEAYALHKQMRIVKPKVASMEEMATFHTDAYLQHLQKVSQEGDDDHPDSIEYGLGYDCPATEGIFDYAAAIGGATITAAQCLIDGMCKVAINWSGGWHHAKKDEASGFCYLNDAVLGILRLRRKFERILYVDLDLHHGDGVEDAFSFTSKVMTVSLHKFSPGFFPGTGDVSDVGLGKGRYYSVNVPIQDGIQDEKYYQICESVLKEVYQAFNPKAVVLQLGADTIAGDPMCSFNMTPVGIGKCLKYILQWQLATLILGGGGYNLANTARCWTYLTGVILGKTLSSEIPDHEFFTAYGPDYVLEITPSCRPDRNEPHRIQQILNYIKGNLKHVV

Histone deacetylase 11 = target: T3, Histone deacetylase 11 (Homo sapiens, UniProt Q96DB2); test: Inhibition of human full-length recombinant HDAC11 expressed in baculovirus infected Sf9 insect cells using fluorogenic peptide RHKKAc as substrate after 2 hrs; how it was run: as §1
T3 sequence (Q96DB2 whole entry): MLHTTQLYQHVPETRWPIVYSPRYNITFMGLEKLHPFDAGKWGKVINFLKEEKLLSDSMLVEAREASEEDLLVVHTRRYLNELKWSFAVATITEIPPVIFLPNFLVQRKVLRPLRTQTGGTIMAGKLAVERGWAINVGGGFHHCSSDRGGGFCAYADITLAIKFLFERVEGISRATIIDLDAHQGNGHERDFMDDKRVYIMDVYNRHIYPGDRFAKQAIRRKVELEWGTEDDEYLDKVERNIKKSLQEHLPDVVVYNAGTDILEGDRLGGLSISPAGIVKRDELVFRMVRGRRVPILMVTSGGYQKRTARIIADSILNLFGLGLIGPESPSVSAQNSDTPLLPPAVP

[2] = target: T1, Protein deacetylase HDAC6; test: Inhibition of human full-length recombinant HDAC6 expressed in baculovirus infected Sf9 insect cells using Boc-Lys (Ac)-AMC as substrate preincubated for 10 mins followed by substrate addition and measured after 30 mins by fluorescence assay
[3] = target: T1, Protein deacetylase HDAC6; test: Inhibition of human HDAC6 CD2 expressed in Escherichia coli BL21 (RIL) using Boc-Lys (Ac)-AMC as substrate preincubated for 10 mins followed by substrate addition and measured after 30 mins by fluorescence assay
A549 [4] = test: Cytotoxicity against human A549 cells after 72 hrs by MTT assay; format: functional, cell-based; settings: A549, 72 h
How it was run: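 Human A549 lung cancer cells exposed to serial dilutions of inhibitor at 37 °C for 72 h. Cytotoxicity expressed as IC50.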

[5] = tested on: Lewis lung carcinoma cell line; test: Induction of apoptosis in mouse LL/2 cells assessed as necrotic cells at 10 uM after 24 hrs by Annexin V/propidium iodide staining-based flow cytometric analysis (reference value: 7.3%); format: functional
[6] = tested on: Lewis lung carcinoma cell line; test: Cytotoxicity against mouse LL/2 cells after 72 hrs by MTT assay; format: functional, cell-based
[7] = tested on: Lewis lung carcinoma cell line; test: Cytotoxicity against mouse LL/2 cells at 10 uM after 72 hrs by MTT assay relative to control; format: functional; settings: in the assay text read “at 10 nM” for “at 10 uM”
How it was run: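 Mouse LL/2 cells treated with inhibitor alone or combined with paclitaxel for 3 days. Viability measured by MTT assay relative to untreated control.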

[8] = tested on: Lewis lung carcinoma cell line; test: Induction of alpha tubulin acetylation in mouse LL/2 cells at 10 uM after 24 hrs by Western blot analysis relative to control; format: functional
[9] = tested on: Lewis lung carcinoma cell line; test: Induction of apoptosis in mouse LL/2 cells assessed as viable cells at 10 uM after 24 hrs by Annexin V/propidium iodide staining-based flow cytometric analysis (reference value: 82.3%); format: functional; settings: read-out: Activity
[10] = tested on: Lewis lung carcinoma cell line; test: Induction of apoptosis in mouse LL/2 cells assessed as early apoptotic cells at 10 uM after 24 hrs by Annexin V/propidium iodide staining-based flow cytometric analysis (reference value: 1.8%); format: functional
[11] = tested on: Lewis lung carcinoma cell line; test: Induction of apoptosis in mouse LL/2 cells assessed as late apoptotic cells at 10 uM after 24 hrs by Annexin V/propidium iodide staining-based flow cytometric analysis (reference value: 8.7%); format: functional
A549 [12] = test: Induction of apoptosis in human A549 cells assessed as viable cells at 10 uM after 24 hrs by Annexin V/propidium iodide staining-based flow cytometric analysis (reference value: 96.2%); format: functional; settings: A549, 24 h, read-out: Activity
A549 [13] = test: Induction of apoptosis in human A549 cells assessed as early apoptotic cells at 10 uM after 24 hrs by Annexin V/propidium iodide staining-based flow cytometric analysis (reference value: 1.2%); format: functional
A549 [14] = test: Induction of apoptosis in human A549 cells assessed as late apoptotic cells at 10 uM after 24 hrs by Annexin V/propidium iodide staining-based flow cytometric analysis (reference value: 1.6%); format: functional
A549 [15] = test: Induction of apoptosis in human A549 cells assessed as necrotic cells at 10 uM after 24 hrs by Annexin V/propidium iodide staining-based flow cytometric analysis (reference value: 1.1%); format: functional
[16] = AUC (0 to 24 hrs) in C57BL/6 mouse lung at 40 mg/kg, po administered via gavage by LC-MS/MS analysis; format: ADME, organism-based; parameters: time < 24 hr, dose 40 mg/kg, route oral; settings: in vivo
[17] = AUC (0 to 24 hrs) in C57BL/6 mouse liver at 40 mg/kg, po administered via gavage by LC-MS/MS analysis; format: ADME, organism-based; parameters: dose 40 mg/kg, time < 24 hr, route oral; settings: in vivo
[18] = AUC (0 to 24 hrs) in C57BL/6 mouse kidney at 40 mg/kg, po administered via gavage by LC-MS/MS analysis; format: ADME, organism-based; parameters: time < 24 hr, dose 40 mg/kg, route oral; settings: in vivo
[19] = AUC (0 to 24 hrs) in C57BL/6 mouse plasma at 40 mg/kg, po administered via gavage by LC-MS/MS analysis; format: ADME, organism-based; parameters: time < 24 hr, dose 40 mg/kg, route oral; settings: in vivo

Chain of Histone deacetylase 1 (Q13547 whole entry): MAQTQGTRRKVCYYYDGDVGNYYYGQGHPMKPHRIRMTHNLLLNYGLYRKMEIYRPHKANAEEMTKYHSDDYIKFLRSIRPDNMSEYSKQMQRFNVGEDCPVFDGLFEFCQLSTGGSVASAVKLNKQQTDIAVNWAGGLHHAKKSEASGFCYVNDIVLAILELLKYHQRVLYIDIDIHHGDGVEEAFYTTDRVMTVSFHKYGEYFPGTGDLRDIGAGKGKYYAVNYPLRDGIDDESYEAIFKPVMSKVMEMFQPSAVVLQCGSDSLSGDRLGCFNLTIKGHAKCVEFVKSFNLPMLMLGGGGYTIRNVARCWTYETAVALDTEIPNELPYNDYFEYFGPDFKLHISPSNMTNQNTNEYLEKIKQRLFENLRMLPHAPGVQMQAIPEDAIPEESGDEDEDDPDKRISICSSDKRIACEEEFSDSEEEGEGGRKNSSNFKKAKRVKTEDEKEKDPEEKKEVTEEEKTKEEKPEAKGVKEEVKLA

| IC50 (Histone deacetylase 1) [nM] | IC50 [1] [nM] | IC50 (Histone deacetylase 11) [nM] | Compound | IC50 (A549 [4]) [nM] | further results |
| --- | --- | --- | --- | --- | --- |
| 7370 | 20 | 13800 | COc1ccc(CCn2c(=O)c3ccccc3n(Cc3ccc(C(=O)NO)cc3)c2=O)cc1 | – | IC50 (Histone deacetylase 8): 1150 nM |
| – | 29 | – | O=C(NO)c1ccc(Cn2c(=O)n(CCc3ccccc3)c(=O)c3cccnc32)cc1 | 2840 | Ki [2]: 3.89 nM; Ki [3]: 4.5 nM |
| – | 32 | – | O=C(NO)c1ccc(Cn2c(=O)n(CCc3ccccc3)c(=O)c3ccc(O)cc32)cc1 | – | – |
| > 10000 | – | > 10000 | O=C(NO)c1cc(Cn2c(=O)n(CCc3ccccc3)c(=O)c3ccccc32)cs1 | – | – |
| 9080 | 5 | 11300 | O=C(NO)c1ccc(Cn2c(=O)n(CCc3ccc(O)cc3)c(=O)c3ccccc32)cc1 | – | IC50 (Histone deacetylase 8): 845 nM |
| > 10000 | 4630 | > 10000 | O=C(NO)c1cccc(Cn2c(=O)n(CCc3ccccc3)c(=O)c3ccccc32)c1 | – | – |
| 22900 | 20 | 19800 | O=C(NO)c1ccc(Cn2c(=O)n(CCc3ccccc3)c(=O)c3ccccc32)s1 | 13500 | IC50 (Histone deacetylase 8): 97 nM |
| – | 12 | – | COc1ccccc1CCn1c(=O)c2ccccc2n(Cc2ccc(C(=O)NO)cc2)c1=O | 11800 | Ki [2]: 2.1 nM; Ki [3]: 2.6 nM |
| – | 22 | – | O=C(NO)c1ccc(Cn2c(=O)n(CCc3ccccc3)c(=O)c3ccc(Cl)cc32)cc1 | – | – |

Continued, molecule first:

| Compound | IC50 (Histone deacetylase 1) [nM] | IC50 [1] [nM] | IC50 (Histone deacetylase 11) [nM] | IC50 (A549 [4]) [nM] | further results |
| --- | --- | --- | --- | --- | --- |
| O=C(NO)c1ccc(Cn2c(=O)n(CCc3ccc(F)cc3)c(=O)c3ccccc32)cc1 | – | – | – | 3650 | – |
| O=C(NO)c1ccc(Cn2c(=O)n(CCc3ccccc3)c(=O)c3cc(F)ccc32)cc1 | – | – | – | 12200 | – |
| O=C(NO)c1ccc(Cn2c(=O)n(CCc3cccc(C(F)(F)F)c3)c(=O)c3ccccc32)cc1 | 12700 | 24 | – | 6030 | IC50 (Histone deacetylase 8): 1760 nM |
| O=C(NO)c1ccc(Cn2c(=O)n(CCc3ccccc3)c(=O)c3ccc(F)cc32)cc1 | – | – | – | 3920 | – |
| CC(=O)O[C@H]1C(=O)[C@@]2(C)[C@H]([C@H](OC(=O)c3ccccc3)[C@]3(O)C[C@H](OC(=O)[C@H](O)[C@@H](NC(=O)c4ccccc4)c4ccccc4)C(C)=C1C3(C)C)[C@]1(OC(C)=O)CO[C@@H]1C[C@@H]2O [PACLITAXEL] | – | – | – | – | Activity [5]: 6.9%; IC50 [6]: 10 nM; Activity [7]: 20%; fold change (FC) [8]: 7.28; viability at 10 µM [9]: 73.4%; Activity [10]: 4%; Activity [11]: 15.9%; viability at 10 µM (A549 [12]): 94.9%; Activity (A549 [13]): 2.9%; Activity (A549 [14]): 1.2%; Activity (A549 [15]): 1% |
| O=C(CCCCCCNC(=O)c1cnc(N(c2ccccc2)c2ccccc2)nc1)NO [RICOLINOSTAT] | – | – | – | 7700 | AUC [16]: 622 ng·h/g; AUC [17]: 1442 ng·h/g; AUC [18]: 2493 ng·h/g; AUC [19]: 308 ng·h/g |
| O=C(CCCCCCC(=O)Nc1ccccc1)NO [VORINOSTAT] | – | – | – | 2240 | – |
